In ChEMBL document CHEMBL1177643, “Synthesis, DNA-binding ability and anticancer activity of benzothiazole/benzoxazole-pyrrolo[2,1-c][1,4]benzodiazepine conjugates” (Bioorg Med Chem, 2010):

Experiments:
Assay type in all cases: functional
[1] = test system: LOX IMVI; assay: Growth inhibition of human LOXIMVI cells after 48 hrs by sulforhodamine B assay
Summary of the method: (§1)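 Panel of 60 human cancer cell lines; for each compound, dose–response curves per cell line measured at a minimum of five concentrations at 10-fold dilutions. Cells exposed continuously to drug for 48 h, and growth was read out by sulforhodamine B staining.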

[2] = test system: SNB-75; assay: Growth inhibition of human SNB75 cells after 48 hrs by sulforhodamine B assay; conditions: SNB-75, 48 h; summary of the method: as §1
[3] = test system: MCF7; assay: Growth inhibition of human MCF7 cells after 48 hrs by sulforhodamine B assay; conditions: MCF7, 48 h; summary of the method: as §1
[4] = test system: M14; assay: Growth inhibition of human M14 cells after 48 hrs by sulforhodamine B assay; conditions: M14, 48 h; summary of the method: as §1
[5] = test system: OVCAR-8; assay: Growth inhibition of human OVCAR8 cells after 48 hrs by sulforhodamine B assay; conditions: OVCAR-8, 48 h; summary of the method: as §1
[6] = test system: SF-268; assay: Growth inhibition of human SF268 cells after 48 hrs by sulforhodamine B assay; conditions: SF-268, 48 h; summary of the method: as §1
[7] = test system: HCT-116; assay: Growth inhibition of human HCT116 cells after 48 hrs by sulforhodamine B assay; conditions: HCT-116, 48 h; summary of the method: as §1
[8] = test system: A-375; assay: Cell cycle arrest in human A375 cells assessed as accumulation at G0 phase at 2 uM after 24 hrs using propidium iodide staining by flow cytometry
Summary of the method: (§2)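 A375 cells (5×10^5) grown 24 h, then exposed to compound 24 h (DMSO control). Trypsin–EDTA harvest, fixed in ice-cold 70% ethanol at 4 °C 30 min, RNase A 37 °C 30 min, propidium iodide staining. DNA content measured by flow cytometry on 20,000 events, gated as sub-G1/G0, G1, S and G2/M.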

[9] = test system: SNB-19; assay: Growth inhibition of human SNB19 cells after 48 hrs by sulforhodamine B assay; conditions: SNB-19, 48 h; summary of the method: as §1
[10] = test system: ACHN; assay: Growth inhibition of human ACHN cells after 48 hrs by sulforhodamine B assay
Summary of the method: (§3)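 Dose–response in each cell line over at least five concentrations at 10-fold dilutions, with 48 h continuous exposure and sulforhodamine B read-out.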

[11] = test system: U-251; assay: Growth inhibition of human U251 cells after 48 hrs by sulforhodamine B assay; conditions: U-251, 48 h; summary of the method: as §1
[12] = test system: Malme-3M; assay: Growth inhibition of human MALME-3M cells after 48 hrs by sulforhodamine B assay; summary of the method: as §1
[13] = test system: A-375; assay: Cell cycle arrest in human A375 cells assessed as accumulation at G1 phase at 2 uM after 24 hrs using propidium iodide staining by flow cytometry; summary of the method: as §2
[14] = test system: MDA-MB-435; assay: Growth inhibition of human MDA-MB-435 cells after 48 hrs by sulforhodamine B assay; conditions: MDA-MB-435, 48 h; summary of the method: as §1
[15] = test system: A498; assay: Growth inhibition of human A498 cells after 48 hrs by sulforhodamine B assay; conditions: A498, 48 h; summary of the method: as §3
[16] = test system: NCI-H522; assay: Growth inhibition of human NCI-H522 cells after 48 hrs by sulforhodamine B assay; conditions: NCI-H522, 48 h; summary of the method: as §1
[17] = test system: HOP-92; assay: Growth inhibition of human HOP92 cells after 48 hrs by sulforhodamine B assay; conditions: HOP-92, 48 h; summary of the method: as §1
[18] = test system: MDA-MB-231; assay: Growth inhibition of human MDA-MB-231 cells after 48 hrs by sulforhodamine B assay; conditions: MDA-MB-231, 48 h; summary of the method: as §1
[19] = test system: Hs-578T; assay: Growth inhibition of human Hs 578T cells after 48 hrs by sulforhodamine B assay; summary of the method: as §1
[20] = test system: IGROV-1; assay: Growth inhibition of human IGROV1 cells after 48 hrs by sulforhodamine B assay; conditions: IGROV-1, 48 h; summary of the method: as §1
[21] = test system: A-375; assay: Cell cycle arrest in human A375 cells assessed as accumulation at G0/G1 phase at 2 uM after 24 hrs using propidium iodide staining by flow cytometry; summary of the method: as §2
[22] = test system: OVCAR-3; assay: Growth inhibition of human OVCAR-3 cells after 48 hrs by sulforhodamine B assay; conditions: OVCAR-3, 48 h; summary of the method: as §1
[23] = test system: RXF 393; assay: Growth inhibition of human RXF393 cells after 48 hrs by sulforhodamine B assay; conditions: RXF 393, 48 h; summary of the method: as §1
[24] = test system: MOLT-4; assay: Growth inhibition of human MOLT4 cells after 48 hrs by sulforhodamine B assay; conditions: MOLT-4, 48 h; summary of the method: as §1
[25] = test system: HT-29; assay: Growth inhibition of human HT-29 cells after 48 hrs by sulforhodamine B assay; conditions: HT-29, 48 h; summary of the method: as §1
[26] = test system: NCI-H460; assay: Growth inhibition of human NCI-H460 cells after 48 hrs by sulforhodamine B assay; conditions: NCI-H460, 48 h; summary of the method: as §1
[27] = test system: HL-60; assay: Growth inhibition of human HL-60(TB) cells after 48 hrs by sulforhodamine B assay; conditions: HL-60, 48 h; summary of the method: as §1
[28] = test system: OVCAR-5; assay: Growth inhibition of human OVCAR5 cells after 48 hrs by sulforhodamine B assay; conditions: OVCAR-5, 48 h; summary of the method: as §1
[29] = test system: K562; assay: Growth inhibition of human K562 cells after 48 hrs by sulforhodamine B assay; conditions: K562, 48 h; summary of the method: as §1
[30] = test system: HCC 2998; assay: Growth inhibition of human HCC2998 cells after 48 hrs by sulforhodamine B assay; conditions: HCC 2998, 48 h; summary of the method: as §1
[31] = test system: PC-3; assay: Growth inhibition of human PC3 cells after 48 hrs by sulforhodamine B assay; conditions: PC-3, 48 h; summary of the method: as §1
[32] = test system: SF-295; assay: Growth inhibition of human SF295 cells after 48 hrs by sulforhodamine B assay; conditions: SF-295, 48 h; summary of the method: as §1
[33] = Growth inhibition of human […] cells after 48 hrs by sulforhodamine B assay; summary of the method: as §1
[34] = test system: CAKI-1; assay: Growth inhibition of human Caki1 cells after 48 hrs by sulforhodamine B assay; conditions: CAKI-1, 48 h; summary of the method: as §3
[35] = test system: SK-MEL-2; assay: Growth inhibition of human SK-MEL-2 cells after 48 hrs by sulforhodamine B assay; conditions: SK-MEL-2, 48 h; summary of the method: as §1
[36] = test system: CCRF-CEM; assay: Growth inhibition of human CCRF-CEM cells after 48 hrs by sulforhodamine B assay; summary of the method: as §3
[37] = test system: NCI/ADR-RES; assay: Growth inhibition of human NCI/ADR-RES cells after 48 hrs by sulforhodamine B assay; summary of the method: as §1
[38] = test system: NCI-H322M; assay: Growth inhibition of human NCI-H322M cells after 48 hrs by sulforhodamine B assay; summary of the method: as §1
[39] = test system: SK-OV-3; assay: Growth inhibition of human SKOV3 cells after 48 hrs by sulforhodamine B assay; conditions: SK-OV-3, 48 h; summary of the method: as §1
[40] = test system: SK-MEL-5; assay: Growth inhibition of human SK-MEL-5 cells after 48 hrs by sulforhodamine B assay; conditions: SK-MEL-5, 48 h; summary of the method: as §1
[41] = test system: SK-MEL-28; assay: Growth inhibition of human SK-MEL-28 cells after 48 hrs by sulforhodamine B assay; conditions: SK-MEL-28, 48 h; summary of the method: as §1
[42] = test system: UO-31; assay: Growth inhibition of human UO31 cells after 48 hrs by sulforhodamine B assay; conditions: UO-31, 48 h; summary of the method: as §1
[43] = test system: BT-549; assay: Growth inhibition of human BT549 cells after 48 hrs by sulforhodamine B assay; conditions: BT-549, 48 h; summary of the method: as §3
[44] = test system: A-375; assay: Cell cycle arrest in human A375 cells assessed as accumulation at S phase at 2 uM after 24 hrs using propidium iodide staining by flow cytometry; summary of the method: as §2
[45] = test system: HOP-62; assay: Growth inhibition of human HOP62 cells after 48 hrs by sulforhodamine B assay; conditions: HOP-62, 48 h; summary of the method: as §1

COc1cc(-c2nc3ccccc3s2)ccc1OCCCCCOc1cc2c(cc1OC)C(=O)N1CCC[C@H]1C=N2
GI50 [1]: 18.2 nM
GI50 [2]: 145 nM
GI50 [3]: 19.1 nM
GI50 [4]: 39.8 nM
GI50 [5]: 141 nM
GI50 [6]: 347 nM
GI50 [7]: 38.9 nM
Activity [8]: 26.75%
GI50 [9]: 219 nM
GI50 [10]: 53.7 nM
GI50 [11]: 33.9 nM
GI50 [12]: 145 nM
Activity [13]: 67.04%
GI50 [14]: 85.1 nM
GI50 [15]: 174 nM
GI50 [16]: 41.7 nM
GI50 [17]: 44.7 nM
GI50 [18]: 89.1 nM
GI50 [19]: 141 nM
GI50 [20]: 347 nM
Activity [21]: 93.79%
GI50 [22]: 97.7 nM
GI50 [23]: 51.3 nM
GI50 [24]: 43.6 nM
GI50 [25]: 40.7 nM
GI50 [26]: 39.8 nM
GI50 [27]: 33.1 nM
GI50 [28]: 70.8 nM
GI50 [29]: 20.4 nM
GI50 [30]: 126 nM
GI50 [31]: 41.7 nM
GI50 [32]: 67.6 nM
GI50 [33]: 74.1 nM
GI50 [34]: 117 nM
GI50 [35]: 178 nM
GI50 [36]: 21.9 nM
GI50 [37]: 269 nM
GI50 [38]: 302 nM
GI50 [39]: 178 nM
GI50 [40]: 24.6 nM
GI50 [41]: 331 nM
GI50 [42]: 200 nM
GI50 [43]: 21.9 nM
Activity [44]: 3.11%
GI50 [45]: 45.7 nM
